Reference: ChEMBL document CHEMBL1145117, “Structures and cytotoxic properties of trichoverroids and their macrolide analogues produced by saltwater culture of Myrothecium verrucaria” (J Med Chem, 2003)
pIC50: −log10 of the molar value.

What was measured:
[1] = test system: COLO 205; assay: In vitro antitumor activity against colon COLO 205 tumor cell lines; format: functional, cell-based, Homo sapiens; conditions: colo 205
[2] = test system: SK-MEL-2; assay: In vitro antitumor activity against melanoma SK-MEL-2 tumor cell lines; format: functional, cell-based, Homo sapiens; conditions: sk-mel-2
[3] = test system: MDA-MB-435; assay: In vitro antitumor activity against breast MDA-MB-435 tumor cell lines; format: functional, cell-based, Homo sapiens; conditions: mda-mb-435
[4] = test system: MCF7; assay: In vitro antitumor activity against breast MCF-7 tumor cell lines; format: functional, cell-based, Homo sapiens; conditions: mcf7
[5] = test system: UACC-62; assay: In vitro antitumor activity against melanoma UACC-62 tumor cell lines; format: functional, cell-based, Homo sapiens; conditions: uacc-62
[6] = species on record: Homo sapiens; assay: Concentration giving 500 zone units against H116 colon tumor cell lines; format: functional
Summary of the method: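 Disk diffusion soft agar colony formation assay on human H116 colon tumor cells. Each sample was applied to a disk as 15 µL, and activity was read as zone units. The value is the sample concentration that gave 500 zone units.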

[7] = test system: HCT-15; assay: In vitro antitumor activity against colon HCT-15 tumor cell lines; format: functional, cell-based, Homo sapiens; conditions: hct-15
[8] = test system: NCI-H522; assay: In vitro antitumor activity against NSCL NCI-H522 tumor cell lines; format: functional, cell-based, Homo sapiens; conditions: nci-h522
[9] = test system: HCT-116; assay: In vitro antitumor activity against colon HCT116 tumor cell lines; format: functional, cell-based, Homo sapiens; conditions: hct-116
[10] = test system: HL-60; assay: In vitro antitumor activity against leukemia HL-60(TB) tumor cell lines; format: functional, cell-based, Homo sapiens; conditions: hl-60
[11] = test system: RXF 393; assay: In vitro antitumor activity against renal RXF 393 tumor cell lines; format: functional, cell-based, Homo sapiens; conditions: rxf 393
[12] = test system: 786-0; assay: In vitro antitumor activity against renal 786-0 tumor cell lines; format: functional, cell-based, Homo sapiens
[13] = test system: A498; assay: In vitro antitumor activity against renal A498 tumor cell lines; format: functional, cell-based, Homo sapiens; conditions: a498
[14] = test system: NCI-H226; assay: In vitro antitumor activity against NSCL NCI-H226 tumor cell lines; format: functional, cell-based, Homo sapiens; conditions: nci-h226
[15] = test system: CCRF-CEM; assay: In vitro antitumor activity against leukemia CCRF-CEM tumor cell lines; format: functional, cell-based, Homo sapiens; conditions: ccrf-cem
[16] = test system: MOLT-4; assay: In vitro antitumor activity against leukemia MOLT-4 tumor cell lines; format: functional, cell-based, Homo sapiens; conditions: molt-4
[17] = test system: M14; assay: In vitro antitumor activity against melanoma M14 tumor cell lines; format: functional, cell-based, Homo sapiens; conditions: m14
[18] = test system: A549; assay: In vitro antitumor activity against NSCL A549/ATCC tumor cell lines; format: functional, cell-based, Homo sapiens; conditions: a549
[19] = test system: MDA-N; assay: In vitro antitumor activity against breast MDA-N tumor cell lines; format: functional, cell-based, Homo sapiens; conditions: mda-n
[20] = test system: colon; assay: Selectivity was evaluated against human ZH116 colon cell lines-CEM lymphocytic leukemia cell lines at a concentration of 0.24 ug/mL; format: functional, cell-based
Summary of the method: (§1)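 Disk diffusion soft agar colony formation assay; sample applied to disk (15 μL); cytotoxicity read as zone units. Differential = zone difference between a solid tumor line (murine Colon38; human colon H116, lung H125) and leukemia (murine L1210, human CEM) or normal bone marrow CFU-GM (murine/human). Solid tumor selective if differential exceeds 250 units.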

[21] = test system: MC-38; assay: Selectivity was evaluated against murine tumor ZC38 colon adenocarcinoma cell lines- ZCFU-GM normal bone marrow cell lines at a concentration of 0.24 ug/mL; format: functional, cell-based; conditions: Mus musculus; summary of the method: as §1
[22] = species on record: Homo sapiens; assay: Activity relative to compound 3 (set to 1.0) was evaluated against H116 colon tumor cell lines; format: functional
Summary of the method: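 Disk diffusion soft agar colony formation assay on human H116 colon tumor cells, with 15 µL of sample applied to a disk and zone units read. Relative activity = (dilution required for 500 zone units × 100)/(mg/mL), normalised to a reference compound set at 1.0.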

[23] = test system: MC-38; assay: Selectivity was evaluated against Murine tumor ZC38 colon adenocarcinoma cell lines- ZL1210 lymphocytic leukemia cell lines at a concentration of 0.24 ug/mL; format: functional, cell-based; conditions: Mus musculus; summary of the method: as §1
[24] = test system: L1210; assay: Selectivity was evaluated murine tumor against ZL1210 lymphocytic leukemia cell lines- ZCFU-GM normal bone marrow cell lines at a concentration of 0.24 ug/mL; format: functional, cell-based; conditions: Mus musculus; summary of the method: as §1
[25] = test system: NCI-H125; assay: Selectivity was evaluated against human ZH125 lung non small cell carcinoma cell lines-CEM lymphocytic leukemia cell lines at a concentration of 0.24 ug/mL; format: functional, cell-based; summary of the method: as §1

Compound	pIC50 [1]	pIC50 [2]	pIC50 [3]	pIC50 [4]	pIC50 [5]	Concentration [6] [µg/mL]	pIC50 [7]	pIC50 [8]	pIC50 [9]	pIC50 [10]	pIC50 [11]	pIC50 [12]	pIC50 [13]	pIC50 [14]	pIC50 [15]	pIC50 [16]	pIC50 [17]	pIC50 [18]	pIC50 [19]	also measured
CC1=C[C@H]2O[C@@H]3[C@H](O)[C@H]4OC(=O)/C=C\C=C\[C@H]([C@@H](C)O)OCC/C(C)=C/C(=O)OC[C@@]2(CC1)[C@]4(C)[C@]31CO1	< 5.00	< 5.00	8.40	< 5.00	8.05	0.14	< 5.00	< 5.00	> 9.00	8.00	7.24	7.23	8.05	8.15	< 5.00	< 5.00	> 9.00	–	–	–
CC1=C[C@H]2O[C@@H]3C[C@H]4OC(=O)/C=C\C=C\[C@H]([C@H](C)O)OCC/C(C)=C/C(=O)OC[C@@]2(CC1)[C@]4(C)[C@]31CO1	–	–	–	–	–	8.6	–	–	–	–	–	–	–	–	–	–	–	–	–	–
CC(=O)OC(C)[C@@H](O)/C=C/C=C\C(=O)O[C@@H]1CC2O[C@@H]3C=C(C)CC[C@]3(COC(=O)/C=C(\C)CCO)[C@]1(C)[C@]21CO1 (some centres undefined) [13`-ACETYLTRICHOVERRIN B]	6.21	< 5.00	5.65	< 5.00	5.02	31	< 5.00	5.92	< 5.00	< 5.00	< 5.00	< 5.00	5.62	5.31	< 5.00	< 5.00	5.05	5.01	5.29	–
CC1=C[C@H]2O[C@@H]3C[C@H]4OC(=O)/C=C\C=C\[C@H]([C@H](C)O)OCC[C@@H](C)[C@H](O)C(=O)OC[C@@]2(CC1)[C@]4(C)[C@]31CO1 [(6'R,13'S) ISORORIDIN A]	8.10	< 5.00	7.51	< 5.00	8.70	0.9	< 5.00	7.02	< 5.00	< 5.00	8.00	< 5.00	8.22	–	< 5.00	< 5.00	8.00	< 5.00	8.10	–
CC(=O)OC[C@]12CCC(C)=C[C@H]1O[C@@H]1[C@H](O)[C@@H](OC(C)=O)[C@@]2(C)[C@]12CO2 [ANGUIDIN]	> 9.00	> 9.00	> 9.00	> 9.00	> 9.00	0.24	> 9.00	> 9.00	> 9.00	> 9.00	> 9.00	> 9.00	> 9.00	> 9.00	> 9.00	> 9.00	> 9.00	> 9.00	> 9.00	Selectivity [20]: -100 zone unit; Selectivity [21]: 0 zone unit; Relative activity [22]: 423; Selectivity [23]: -150 zone unit; Selectivity [24]: 150 zone unit; Selectivity [25]: 0 zone unit
CC1=C[C@H]2O[C@@H]3C[C@H]4OC(=O)/C=C\C=C\[C@H]([C@@H](C)O)OCC[C@@H](C)[C@H](O)C(=O)OC[C@@]2(CC1)[C@]4(C)[C@]31CO1 [RORIDIN A]	8.52	8.52	8.22	< 5.00	8.30	0.78	< 5.00	> 9.00	< 5.00	< 5.00	8.70	7.40	6.50	8.52	< 5.00	< 5.00	> 9.00	< 5.00	8.52	–
